Experimental data taken from ChEMBL document CHEMBL4411279, “Synthesis of new chalcone-based homoserine lactones and their antiproliferative activity evaluation” (Eur J Med Chem, 2019).
Activity calls are given as the source filed them. No cut-off for these calls is given here.

Assays:
MCF7 = assay: Antiproliferative activity against human MCF7 cells after 72 hrs by MTT assay; type: functional, cell-based; details: MCF7, 72 h
Procedure, shortened: (§1)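 Cells seeded 3,000/well, after 24 h medium replaced with compound at 64, 32, 16, 8, 4, 2, 1, 0.5 µM; 72 h exposure, MTT read-out at 570 nm; IC50 given as mean ± SD.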

MGC-803 = assay: Antiproliferative activity against human MGC803 cells after 72 hrs by MTT assay; type: functional, cell-based; details: MGC-803, 72 h; procedure, shortened: as §1
DU-145 [1] = assay: Antiproliferative activity against human DU145 cells after 72 hrs by MTT assay; type: functional, cell-based; details: DU-145, 72 h; procedure, shortened: as §1
PC-3 = assay: Antiproliferative activity against human PC3 cells after 72 hrs by MTT assay; type: functional, cell-based; details: PC-3, 72 h; procedure, shortened: as §1
DU-145 [2] = assay: Inhibition of colony formation in human DU145 cells after 21 days by crystal violet staining-based assay; type: functional, cell-based
Procedure, shortened: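 DU145 seeded 4000/well, grown 4 days, then medium with compound at various concentrations for 21 days; PBS washed, fixed in 4% paraformaldehyde, stained with 0.1% crystal violet; colonies (>10 cells) counted; inhibition = (1 − treated/control colonies) × 100%.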

DU-145 [3] = assay: Growth inhibition of human DU145 cells at 5 uM after 24 to 48 hrs by MTT assay; type: functional, cell-based
Procedure, shortened: (§2)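 DU145 growth inhibition measured by MTT; time course at 24, 48 and 72 h; combination arm used recombinant TRAIL at 100 ng/mL together with compound (2.5 or 5.0 µM); mean ± SD, experiment repeated three times, Student's t test.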

DU-145 [4] = assay: Growth inhibition of human DU145 cells at 5 uM by MTT assay; type: functional, cell-based; details: TDE = time-dependent effect; procedure, shortened: as §2
DU-145 [5] = assay: Growth inhibition of human DU145 cells at 5 uM after 72 hrs in presence of TRAIL by MTT assay relative to control; type: functional; details: DU-145, 72 h, read-out: GI; procedure, shortened: as §2
DU-145 [6] = assay: Induction of apoptosis in human DU145 cells assessed as cell rounding at 10 uM after 24 hrs by Hoechst 33258 staining-based fluorescence microscopic analysis; type: functional
Procedure, shortened: (§3)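 DU145 seeded 1×10^5/well, adhered overnight, treated 24 h with compound alone or combined with TRAIL; stained with Hoechst 33258 for 30 min in the dark; nuclear morphology examined by fluorescence microscopy.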

DU-145 [7] = assay: Induction of apoptosis in human DU145 cells assessed as cell rounding at 10 uM after 24 hrs in presence of TRAIL by Hoechst 33258 staining-based fluorescence microscopic analysis; type: functional; procedure, shortened: as §3
DU-145 [8] = assay: Induction of apoptosis in human DU145 cells assessed as chromatin shrinkage at 10 uM after 24 hrs by Hoechst 33258 staining-based fluorescence microscopic analysis; type: functional, cell-based; procedure, shortened: as §3
DU-145 [9] = assay: Induction of apoptosis in human DU145 cells assessed as chromatin shrinkage at 10 uM after 24 hrs in presence of TRAIL by Hoechst 33258 staining-based fluorescence microscopic analysis; type: functional, cell-based; procedure, shortened: as §3
DU-145 [10] = assay: Induction of apoptosis in human DU145 cells assessed as formation of apoptotic bodies at 10 uM after 24 hrs by Hoechst 33258 staining-based fluorescence microscopic analysis; type: functional, cell-based; procedure, shortened: as §3
DU-145 [11] = assay: Induction of apoptosis in human DU145 cells assessed as formation of apoptotic bodies at 10 uM after 24 hrs in presence of TRAIL by Hoechst 33258 staining-based fluorescence microscopic analysis; type: functional, cell-based; procedure, shortened: as §3
DU-145 [12] = assay: Induction of apoptosis in human DU145 cells assessed as viable cells at 10 uM after 24 hrs by Annexin V-FITC/propidium iodide staining-based high content screening assay (reference value: 97.9%); type: functional; details: DU-145, 24 h, read-out: Activity
Procedure, shortened: (§4)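 DU145 seeded 3×10^5/well, grown 24 h, treated 24 h with compound alone or plus TRAIL; harvested, stained with Annexin V-FITC/PI per kit protocol, quantified by high content screening; mean ± SD of three experiments.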

DU-145 [13] = assay: Induction of apoptosis in human DU145 cells assessed as early apoptotic cells at 10 uM after 24 hrs by Annexin V-FITC/propidium iodide staining-based high content screening assay (reference value: 0.3%); type: functional; procedure, shortened: as §4
DU-145 [14] = assay: Induction of apoptosis in human DU145 cells assessed as late apoptotic cells at 10 uM after 24 hrs by Annexin V-FITC/propidium iodide staining-based high content screening assay (reference value: 0.2%); type: functional; procedure, shortened: as §4
DU-145 [15] = assay: Induction of apoptosis in human DU145 cells assessed as necrotic cells at 10 uM after 24 hrs by Annexin V-FITC/propidium iodide staining-based high content screening assay (reference value: 1.6%); type: functional; procedure, shortened: as §4
DU-145 [16] = assay: Induction of apoptosis in human DU145 cells assessed as viable cells at 10 uM after 24 hrs in presence of TRAIL by Annexin V-FITC/propidium iodide staining-based high content screening assay (reference value: 97.9%); type: functional; details: DU-145, 24 h, read-out: Activity; procedure, shortened: as §4
DU-145 [17] = assay: Induction of apoptosis in human DU145 cells assessed as early apoptotic cells at 10 uM after 24 hrs in presence of TRAIL by Annexin V-FITC/propidium iodide staining-based high content screening assay (reference value: 0.3%); type: functional; procedure, shortened: as §4
DU-145 [18] = assay: Induction of apoptosis in human DU145 cells assessed as late apoptotic cells at 10 uM after 24 hrs in presence of TRAIL by Annexin V-FITC/propidium iodide staining-based high content screening assay (reference value: 0.2%); type: functional; procedure, shortened: as §4
DU-145 [19] = assay: Induction of apoptosis in human DU145 cells assessed as necrotic cells at 10 uM after 24 hrs in presence of TRAIL by Annexin V-FITC/propidium iodide staining-based high content screening assay (reference value: 1.6%); type: functional; procedure, shortened: as §4
DU-145 [20] = assay: Induction of apoptosis in human DU145 cells assessed as increase in caspase-3/7 activity at 10 to 50 uM after 24 hrs by Caspase-Glo 3/7 assay; type: functional, cell-based
Procedure, shortened: (§5)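 DU145 treated 24 h with compound alone or with TRAIL (100 ng/mL); caspase-3/7 activity measured by Caspase-Glo 3/7 luminescent protocol relative to untreated control; three independent experiments, mean ± SD, Student's t test.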

DU-145 [21] = assay: Induction of apoptosis in human DU145 cells assessed as increase in caspase-3/7 activity at 10 uM after 24 hrs in presence of TRAIL by Caspase-Glo 3/7 assay relative to control; type: functional; procedure, shortened: as §5
DU-145 [22] = assay: Growth inhibition of human DU145 cells at 2.5 uM by MTT assay; type: functional, cell-based; details: TDE = time-dependent effect; procedure, shortened: as §2
DU-145 [23] = assay: Induction of apoptosis in human DU145 cells assessed as cell rounding at 5 uM after 24 hrs by Hoechst 33258 staining-based fluorescence microscopic analysis; type: functional; procedure, shortened: as §3
DU-145 [24] = assay: Growth inhibition of human DU145 cells at 2.5 uM after 24 to 48 hrs by MTT assay; type: functional, cell-based; procedure, shortened: as §2
DU-145 [25] = assay: Growth inhibition of human DU145 cells at 2.5 uM after 72 hrs in presence of TRAIL by MTT assay relative to control; type: functional; details: DU-145, 72 h, read-out: GI; procedure, shortened: as §2
DU-145 [26] = assay: Induction of apoptosis in human DU145 cells assessed as chromatin shrinkage at 5 uM after 24 hrs by Hoechst 33258 staining-based fluorescence microscopic analysis; type: functional, cell-based; procedure, shortened: as §3
DU-145 [27] = assay: Induction of apoptosis in human DU145 cells assessed as formation of apoptotic bodies at 5 uM after 24 hrs by Hoechst 33258 staining-based fluorescence microscopic analysis; type: functional, cell-based; procedure, shortened: as §3
DU-145 [28] = assay: Induction of apoptosis in human DU145 cells assessed as cell rounding at 5 uM after 24 hrs in presence of TRAIL by Hoechst 33258 staining-based fluorescence microscopic analysis; type: functional; procedure, shortened: as §3
DU-145 [29] = assay: Induction of apoptosis in human DU145 cells assessed as chromatin shrinkage at 5 uM after 24 hrs in presence of TRAIL by Hoechst 33258 staining-based fluorescence microscopic analysis; type: functional, cell-based; procedure, shortened: as §3
DU-145 [30] = assay: Induction of apoptosis in human DU145 cells assessed as formation of apoptotic bodies at 5 uM after 24 hrs in presence of TRAIL by Hoechst 33258 staining-based fluorescence microscopic analysis; type: functional, cell-based; procedure, shortened: as §3
DU-145 [31] = assay: Induction of apoptosis in human DU145 cells assessed as viable cells at 5 uM after 24 hrs by Annexin V-FITC/propidium iodide staining-based high content screening assay (reference value: 97.9%); type: functional; details: DU-145, 24 h, read-out: Activity; procedure, shortened: as §4
DU-145 [32] = assay: Induction of apoptosis in human DU145 cells assessed as early apoptotic cells at 5 uM after 24 hrs by Annexin V-FITC/propidium iodide staining-based high content screening assay (reference value: 0.3%); type: functional; procedure, shortened: as §4
DU-145 [33] = assay: Induction of apoptosis in human DU145 cells assessed as late apoptotic cells at 5 uM after 24 hrs by Annexin V-FITC/propidium iodide staining-based high content screening assay (reference value: 0.2%); type: functional; procedure, shortened: as §4
DU-145 [34] = assay: Induction of apoptosis in human DU145 cells assessed as necrotic cells at 5 uM after 24 hrs by Annexin V-FITC/propidium iodide staining-based high content screening assay (reference value: 1.6%); type: functional; procedure, shortened: as §4
DU-145 [35] = assay: Induction of apoptosis in human DU145 cells assessed as viable cells at 5 uM after 24 hrs in presence of TRAIL by Annexin V-FITC/propidium iodide staining-based high content screening assay (reference value: 97.9%); type: functional; details: DU-145, 24 h, read-out: Activity; procedure, shortened: as §4
DU-145 [36] = assay: Induction of apoptosis in human DU145 cells assessed as early apoptotic cells at 5 uM after 24 hrs in presence of TRAIL by Annexin V-FITC/propidium iodide staining-based high content screening assay (reference value: 0.3%); type: functional; procedure, shortened: as §4
DU-145 [37] = assay: Induction of apoptosis in human DU145 cells assessed as late apoptotic cells at 5 uM after 24 hrs in presence of TRAIL by Annexin V-FITC/propidium iodide staining-based high content screening assay (reference value: 0.2%); type: functional; procedure, shortened: as §4
DU-145 [38] = assay: Induction of apoptosis in human DU145 cells assessed as necrotic cells at 5 uM after 24 hrs in presence of TRAIL by Annexin V-FITC/propidium iodide staining-based high content screening assay (reference value: 1.6%); type: functional; procedure, shortened: as §4
DU-145 [39] = assay: Induction of apoptosis in human DU145 cells assessed as increase in caspase-3/7 activity at 2.5 to 10 uM after 24 hrs by Caspase-Glo 3/7 assay; type: functional, cell-based; procedure, shortened: as §5
DU-145 [40] = assay: Induction of apoptosis in human DU145 cells assessed as increase in caspase-3/7 activity at 5 uM after 24 hrs in presence of TRAIL by Caspase-Glo 3/7 assay relative to control; type: functional; procedure, shortened: as §5

CCCCCCCCCC(=O)CC(=O)N[C@H]1CCOC1=O
IC50 (MCF7): 26.2 µM
IC50 (MGC-803): 29.5 µM
IC50 (DU-145 [1]): 19.3 µM
IC50 (PC-3): 22.5 µM
inhibition (DU-145 [2]): Dose-dependent effect
Activity (DU-145 [3]): Active
growth inhibition (GI) (DU-145 [4]): Tde
inhibition of growth at 5 µM (DU-145 [5]): 20%
Activity (DU-145 [6]): Active
Activity (DU-145 [7]): Active
Activity (DU-145 [8]): Active
Activity (DU-145 [9]): Active
Activity (DU-145 [10]): Active
Activity (DU-145 [11]): Active
viability at 10 µM (DU-145 [12]): 89.2%
Activity (DU-145 [13]): 9.2%
Activity (DU-145 [14]): 1.1%
Activity (DU-145 [15]): 0.5%
viability at 10 µM (DU-145 [16]): 77.9%
Activity (DU-145 [17]): 12.2%
Activity (DU-145 [18]): 9.7%
Activity (DU-145 [19]): 0.2%
Activity (DU-145 [20]): Active
fold change (FC) (DU-145 [21]): 2

O=C(COc1ccc(C(=O)/C=C/c2ccccc2Cl)cc1)N[C@H]1CCOC1=O
IC50 (MCF7): 17.4 µM
IC50 (MGC-803): 27.1 µM
IC50 (DU-145 [1]): 3.24 µM
IC50 (PC-3): 4.61 µM
inhibition (DU-145 [2]): Dose-dependent effect
growth inhibition (GI) (DU-145 [22]): Tde
Activity (DU-145 [23]): Active
Activity (DU-145 [24]): Active
inhibition of growth at 2.5 µM (DU-145 [25]): 50%
Activity (DU-145 [26]): Active
Activity (DU-145 [27]): Active
Activity (DU-145 [28]): Active
Activity (DU-145 [29]): Active
Activity (DU-145 [30]): Active
viability at 5 µM (DU-145 [31]): 90.1%
Activity (DU-145 [32]): 6.4%
Activity (DU-145 [33]): 1.7%
Activity (DU-145 [34]): 1.7%
viability at 5 µM (DU-145 [35]): 84.8%
Activity (DU-145 [36]): 13.4%
Activity (DU-145 [37]): 1.7%
Activity (DU-145 [38]): 0.1%
Activity (DU-145 [39]): Active
fold change (FC) (DU-145 [40]): 3
